Source: paper PMC4324418 (ACS Chemical Neuroscience, 2014)

Legend:
human M4 = target: T1, human M4 (Homo sapiens, UniProt P08173); format: cell-based; settings: maximum response as % of the Emax of ACh
T1 sequence (P08173 1-479): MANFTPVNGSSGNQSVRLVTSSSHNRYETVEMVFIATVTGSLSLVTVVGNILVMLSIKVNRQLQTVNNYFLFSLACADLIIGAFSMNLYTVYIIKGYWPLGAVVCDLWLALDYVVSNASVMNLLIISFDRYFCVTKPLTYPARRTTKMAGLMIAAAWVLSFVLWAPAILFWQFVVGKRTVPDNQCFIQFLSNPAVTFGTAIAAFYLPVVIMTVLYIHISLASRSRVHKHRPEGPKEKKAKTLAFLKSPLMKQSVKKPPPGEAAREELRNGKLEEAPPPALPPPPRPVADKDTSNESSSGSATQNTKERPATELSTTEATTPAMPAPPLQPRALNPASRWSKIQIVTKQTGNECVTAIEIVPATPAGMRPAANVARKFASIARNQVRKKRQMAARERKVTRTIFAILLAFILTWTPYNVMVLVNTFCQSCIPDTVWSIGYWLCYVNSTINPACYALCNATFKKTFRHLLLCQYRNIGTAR

in vitro = in vitro ADME; settings: rat, plasma
wild-type mice [1] = format: in vivo, mouse; settings: data not shown
How it was run: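 Wild-type mice received vehicle (10% Tween 80, IP) or test compound (30 mg/kg IP). Thirty minutes later they received saline (IP) or MK-801 (0.3 mg/kg IP).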

wild-type mice [2] = assay: Contextual fear conditioning, four-shock, MK-801-induced deficit; format: in vivo, mouse
How it was run: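 Subjects were wild-type and M4 KO mice, 8–11 weeks old, handled for 3 days and saline-injected 1 day before conditioning. Vehicle (10% Tween 80 in water, IP) or test compound (3–10 mg/kg IP) was given 30 min before saline or MK-801 (0.1–0.3 mg/kg IP). Mice entered the chamber 30 min later for a four-shock conditioning trial. Percent freezing was scored 24 h later, drug-free.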

in vivo = settings: male, Sprague-Dawley, rat, po, 3 mg/kg, Tmax,p
M4 KO mice [3] = assay: Touchscreen pairwise visual discrimination task, M4 KO mice; format: in vivo, mouse
How it was run: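 Mice aged 8–11 weeks were held at ~85% free-feeding weight, with water freely available. They were trained on touchscreen nosepoke discrimination (60 trials or 60 min) to ≥85% accuracy on 3 consecutive days. Next day: vehicle (10% Tween 80 IP) or test compound (3–30 mg/kg IP) 60 min pre-test, then saline or MK-801 (0.1–0.3 mg/kg IP) 30 min later. Mice were retested drug-free 24 h later. Analysis: ANOVA with Bonferroni tests.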

[4] = Mouse plasma protein binding; format: in vitro ADME
[5] = rat (data not shown)
rat M4 receptor = target: T2, rat M4 receptor (Rattus norvegicus, UniProt P08485); assay: [3H]NMS radioligand binding, modulation of ACh affinity; settings: ACh displacement of [3H]NMS, modulator 300 nM to 10 μM
T2 sequence (P08485 1-478): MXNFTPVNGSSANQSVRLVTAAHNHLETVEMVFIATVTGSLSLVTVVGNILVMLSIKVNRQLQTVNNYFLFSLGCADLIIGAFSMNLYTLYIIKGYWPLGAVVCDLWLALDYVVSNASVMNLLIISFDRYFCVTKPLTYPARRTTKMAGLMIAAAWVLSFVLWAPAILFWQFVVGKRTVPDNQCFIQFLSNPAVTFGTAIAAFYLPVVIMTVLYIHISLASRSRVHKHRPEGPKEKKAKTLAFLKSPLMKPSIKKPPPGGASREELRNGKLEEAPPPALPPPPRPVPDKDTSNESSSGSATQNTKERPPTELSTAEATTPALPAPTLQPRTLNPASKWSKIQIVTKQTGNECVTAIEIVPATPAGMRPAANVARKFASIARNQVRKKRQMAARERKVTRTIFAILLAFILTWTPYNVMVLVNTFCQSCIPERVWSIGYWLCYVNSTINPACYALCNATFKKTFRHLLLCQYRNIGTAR
How it was run: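 Membranes came from CHO cells expressing rat M4 cotransfected with Gqi5, homogenized in 50 mM Tris-HCl/0.9% NaCl, pH 7.4. Membranes (10 μg/well) were incubated with 300 pM [3H]NMS, fixed modulator (300 nM–10 μM) or vehicle, and ACh (1 nM–1 mM) for 3 h at room temperature with shaking. Buffer was 100 mM NaCl, 10 mM MgCl2, 20 mM HEPES, […], pH 7.4. Nonspecific binding was set with 10 μM atropine. Bound ligand was filtered and counted; n ≥ 2. Cooperativity was fitted with the […].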

[6] = Amphetamine-induced hyperlocomotion in wild-type mice; format: in vivo, mouse; settings: mouse, brain, ip, WT mice
wild-type mice [7] = assay: as above; format: in vivo, mouse; settings: WT mice, amphetamine […] SC
M4 KO mice [8] = assay: Amphetamine-induced hyperlocomotion in M4 KO mice; format: in vivo, mouse
[9] = Amphetamine-induced hyperlocomotion in M4 KO mice; format: in vivo, mouse; settings: mouse, brain, ip, 10 mg/kg, 10 mg/kg IP
rat M2 receptor = assay: Calcium mobilization, selectivity; format: cell-based
How it was run: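 Cells were seeded at 15000/well in DMEM with 10% dialyzed FBS, 20 mM HEPES and 1 mM pyruvate, then cultured overnight at 37 °C/5% CO2. M2 and M4 lines were cotransfected with Gqi5. Cells were loaded with 1 μM Fluo-4AM (HBSS, 20 mM HEPES, 2.5 mM probenecid, pH 7.4) for 50 min at 37 °C. ACh was added 140 s after test compound. Calcium signal was expressed as % of the 10 μM ACh maximum.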

[10] = M4 KO, VU0467154 10.0 mg/kg IP + MK-801 0.30 mg/kg IP
[11] = M4 KO, VU0467154 10.0 mg/kg IP + vehicle

## Cc1nnc2sc(C(=O)NCc3ccc(S(=O)(=O)C(F)(F)F)cc3)c(N)c2c1C [VU0467154, 5-amino-3,4-dimethyl-N-(4-((trifluoromethyl)sulfonyl)benzyl)thieno[2,3-c]pyridazine-6-carboxamide]
Human M4
  %AChmax: 55%
In vitro
  fraction unbound: 0.031
wild-type mice [1]
  serotonin utilization in the NAS and CP: Neither single nor combined administration of VU0467154 with MK-801 altered serotonin utilization
wild-type mice [2]; VU0467154 alone, four-shock
  effect on contextual fear conditioning: had no effect on contextual fear conditioning
wild-type mice [2]; pretreatment 3–10 mg/kg
  reversal of MK-801-induced deficits in the acquisition of contextual fear conditioning: dose-dependently reversed
In vivo
  Tmax: ~3 h
M4 KO mice [3]; M4 KO mice
  reversal of MK-801-induced pairwise discrimination deficit: did not reverse the MK-801-induced pairwise discrimination deficit
M4 KO mice [3]; M4 KO, MK-801 in combination with VU0467154 (vehicle 91%)
  response accuracy on the test day: 64%
M4 KO mice [3]; [10]
  correct reward collection latency: 1.57 ± 0.07 s
  correct touch latency: 8.45 ± 1.57 s
  time to complete 60 trials: 1120 ± 95.5 s
M4 KO mice [3]; [11]
  correct reward collection latency: 3.19 ± 0.73 s
  correct touch latency: 22.81 ± 8.86 s
  time to complete 60 trials: 2080 ± 384.9 ^e s
[4]
  fraction unbound: 0.022
[5]
  biliary and urinary excretion of the parent compound: Negligible
Rat M4 receptor
  increase in M4 affinity for ACh (α): 14.5 fold
  log α (binding cooperativity with ACh): 1.16 ± 0.06
[6]; 0.3 mg/kg, mean Cbrain, 0.3 mg/kg IP, at 2.5 h postadministration
  concentration at 2.5 h: 24 nM
[6]; 0.3 mg/kg, mean Cbrain,u, 0.3 mg/kg IP, 2.5 h, in vitro mouse fubrain 0.014
  concentration at 2.5 h: 0.3 nM
[6]; 3 mg/kg, mean Cbrain, 3 mg/kg IP, at 2.5 h postadministration
  concentration at 2.5 h: 157 nM
[6]; 3 mg/kg, mean Cbrain,u, 3 mg/kg IP, 2.5 h, in vitro mouse fubrain 0.014
  concentration at 2.5 h: 2.2 nM
[6]; 10 mg/kg, mean Cbrain, 10 mg/kg IP, at 2.5 h postadministration
  concentration at 2.5 h: 398 nM
[6]; 10 mg/kg, mean Cbrain,u, 10 mg/kg IP, 2.5 h, in vitro mouse fubrain 0.014
  concentration at 2.5 h: 5.6 nM
[6]; 30 mg/kg, mean Cbrain,u, 30 mg/kg IP, 2.5 h, in vitro mouse fubrain 0.014
  concentration at 2.5 h: 8.1 nM
wild-type mice [7]; 0.3 mg/kg IP
  mean reversal of AHL: 3.7%
wild-type mice [7]; 1 mg/kg IP
  mean reversal of AHL: 41.6%
wild-type mice [7]; 3 mg/kg IP
  mean reversal of AHL: 70.4%
wild-type mice [7]; 10 mg/kg IP
  mean reversal of AHL: 81.5%
wild-type mice [7]; 30 mg/kg IP
  mean reversal of AHL: 90.7%
M4 KO mice [8]
  effect on amphetamine-induced hyperlocomotion: had no effect on the time course of amphetamine-induced hyperlocomotion
M4 KO mice [8]; 10 mg/kg IP, amphetamine […] SC
  mean reversal of AHL: –6.6%
[9]; mean Cbrain, at 2.5 h postadministration
  concentration at 2.5 h: 217 nM
[9]; mean Cbrain,u, 2.5 h, in vitro mouse fubrain 0.014
  concentration at 2.5 h: 3 nM
Rat M2 receptor
  potentiation of ACh response (calcium response): lack of a calcium response
